Sampled rows, rich in hits. Any-hit rate of the full collection: about 3%.
CendR NRP1 mod – alters CendR peptide binding to human NRP-1; O14786; FAM-RPARPAR peptide binding to NRP-1, fluorescence polarization; inhibition, % at 25 µM; 360,000 tested, 0.85% active; AID 602438;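 active = inhibition or corrected inhibition above about 18%, plus a signal ratio from 0.5 to 1.5, limit read from the data, passing the limit was not always enough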
DDE Tn7 FP inh – DD(E)-Tn7 binding inhibition, primary FP screen | inhibition, % at 8.3 µM | 370,000 tested, 0.13% active | AID 720508 | P02675 | FP displacement of FITC-Tn7 peptide from fibrin DD(E); 0% = median of compound wells per plate;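 active = inhibition above the mean of compounds falling within the control limits plus 3 SD of them, cut at about 14% in these data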;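 note: 0% = plate median of compound wells and 100% = 10 µM Aha-Tn7 peptide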
Target sequence (P02675 whole entry, looked up): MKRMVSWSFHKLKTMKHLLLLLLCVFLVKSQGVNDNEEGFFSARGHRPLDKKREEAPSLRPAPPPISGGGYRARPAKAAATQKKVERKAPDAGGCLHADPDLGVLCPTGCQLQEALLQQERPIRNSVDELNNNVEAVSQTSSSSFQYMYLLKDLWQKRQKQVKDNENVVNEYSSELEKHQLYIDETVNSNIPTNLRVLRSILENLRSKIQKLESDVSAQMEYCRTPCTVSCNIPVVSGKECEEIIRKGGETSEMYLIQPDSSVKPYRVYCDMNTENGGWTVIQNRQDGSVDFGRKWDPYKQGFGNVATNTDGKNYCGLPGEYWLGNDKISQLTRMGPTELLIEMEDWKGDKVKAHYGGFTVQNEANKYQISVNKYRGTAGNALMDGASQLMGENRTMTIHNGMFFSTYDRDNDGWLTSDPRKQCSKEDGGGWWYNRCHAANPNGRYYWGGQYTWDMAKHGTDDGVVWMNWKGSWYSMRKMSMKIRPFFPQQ
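Test system: human clot-derived fibrin DD(E) complex / Quantity: 2 µM final DD(E) protein / Incubation: 10 min plus 3 h, room temperature / Measured by: fluorescence polarization / Benchmarks: high control of 10 µM Aha-Tn7 peptide / Replicates: singlicate testing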
PLC-gamma1 inh – PLC-gamma1 (human) inhibition, primary screen; P19174; purified PLC-gamma1, fluorogenic substrate, fluorescence; inhibition, % at 12.2 µM; 370,000 tested, 0.84% active; AID 720700; in the data active = inhibition above about 9.5%
DDE Tn6 FP inh – disrupts Tn6 cyclic peptide binding to fibrin D-Dimer-E complex; Fibrin DD(E) TRITC-Tn6 fluorescence polarization displacement; inhibition, % at 8.3 µM; 370,000 tested, 0.21% active;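 active = inhibition above a per-campaign cutoff: mean of compounds within control limits plus 3 SD, cut at about 15% in these data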;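 note: 0% = median of all compound wells on the plate and 100% = blocking peptide control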
proKLK7 act – activators of human kallikrein-7 zymogen; AID 652039; 370,000 tested, 0.9% active; activation, % at 7 µM; purified proKLK7, EDANS-DABCYL substrate fluorescence; 100% is mature enzyme control, 0% vehicle; P49862;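 active = activation above the mean of all tested compounds plus 3 SD, computed per campaign excluding outliers beyond control limits, cut at about 13% in these data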
Target sequence (P49862 whole entry, looked up): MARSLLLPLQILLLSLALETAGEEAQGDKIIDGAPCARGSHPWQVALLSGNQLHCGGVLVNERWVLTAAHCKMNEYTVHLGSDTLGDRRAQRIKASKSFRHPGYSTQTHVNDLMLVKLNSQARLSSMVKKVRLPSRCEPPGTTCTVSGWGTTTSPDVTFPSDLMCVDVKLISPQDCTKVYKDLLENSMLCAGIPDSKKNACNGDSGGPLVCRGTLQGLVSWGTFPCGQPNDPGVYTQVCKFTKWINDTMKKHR
PLC-beta3 inh – PLC-beta3 (human) inhibition, primary screen; Q01970; Purified PLC-beta3, fluorogenic substrate, fluorescence; inhibition, % at 12.2 µM; 370,000 tested, 0.18% active; AID 720704; in the data active = inhibition above about 11%;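 note: 0% = median of compound wells on plate and 100% = full blocker control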
Numbers without * were called inactive.

How did Cc1cccc(-c2cccc3c4c([nH]c23)[C@@H]2C[C@H](N(C)C(=O)c3cccc(Cl)c3)[C@H]([C@H](C)O)CN2CC4)c1 do in these assays?
DDE Tn7 FP inh: 0.1; PLC-gamma1 inh: -39.4; DDE Tn6 FP inh: 6.6; proKLK7 act: 0.2; PLC-beta3 inh: -59.6

How did CN(C(=O)NC1CCCCC1)[C@H]1C[C@H]2c3[nH]c4ccccc4c3CCN2C(=O)[C@H]1CO do in these assays?
CendR NRP1 mod: -15.5; DDE Tn7 FP inh: 11.5; PLC-gamma1 inh: -412.2; DDE Tn6 FP inh: -1.7; proKLK7 act: -26.0; PLC-beta3 inh: inactive

What do the screens show for `CCOC(=O)c1cccc(N2CC3CNC(=O)C2(C(=O)OC)N3C)c1` (stereo unspecified)?
CendR NRP1 mod: 20.9*; DDE Tn7 FP inh: 5.2; PLC-gamma1 inh: -51.3; DDE Tn6 FP inh: 2.1; proKLK7 act: 1.8; PLC-beta3 inh: -87.1

How did Clc1ccc(-c2nnc3n2N=C(c2ccc(-c4ccccc4)cc2)CS3)cc1 do in these assays?
DDE Tn7 FP inh: -0.6; PLC-gamma1 inh: 1.9; DDE Tn6 FP inh: -8.6; proKLK7 act: 0.6; PLC-beta3 inh: 1.2

Results for COc1cc(-c2nnc(SCC(=O)Nc3ccc(C(=O)O)cc3)o2)cc(OC)c1OC ?
CendR NRP1 mod: 31.3*; DDE Tn7 FP inh: 1.6; PLC-gamma1 inh: -1.1; DDE Tn6 FP inh: 1.6; proKLK7 act: -0.3; PLC-beta3 inh: -2.7

What do the screens show for `COc1cc2c(c(OC)c1OC)-c1c(cc(OC)c(OC)c1OC)C[C@](C)(O)[C@@H](C)C2`?
CendR NRP1 mod: 39.4*; DDE Tn7 FP inh: 5.5; PLC-gamma1 inh: 2.1; DDE Tn6 FP inh: -2.6; proKLK7 act: -0.7; PLC-beta3 inh: -0.6

How did COC(=O)c1c(C(=O)OC)c(-c2ccccc2)n2c1CCC2 do in these assays?
CendR NRP1 mod: 38.3*

Results for CCCCNC(=O)CSc1nc2ccc(C)cc2[nH]1 ?
CendR NRP1 mod: 34.7*; DDE Tn7 FP inh: 2.9; PLC-gamma1 inh: -0.4; DDE Tn6 FP inh: 3.8; proKLK7 act: 0.0; PLC-beta3 inh: 3.0

Results for COc1cccc(/C=C/C(=O)OCC(=O)Nc2cc(C(F)(F)F)ccc2Cl)c1 ?
CendR NRP1 mod: 38.6*; DDE Tn7 FP inh: -2.9; PLC-gamma1 inh: -4.9; DDE Tn6 FP inh: 6.8; proKLK7 act: -0.7; PLC-beta3 inh: -7.4

What do the screens show for `Cc1ccccc1NC(=O)Nc1cnccn1`?
CendR NRP1 mod: -12.8; DDE Tn7 FP inh: 8.1; PLC-gamma1 inh: 0.5; DDE Tn6 FP inh: 7.5; proKLK7 act: -0.1; PLC-beta3 inh: -10.4

How did CCCCC#CC(CC)NCc1ccc(OC)cc1OC (stereo unspecified) do in these assays?
DDE Tn7 FP inh: -4.5; PLC-gamma1 inh: 2.9; DDE Tn6 FP inh: 6.7; PLC-beta3 inh: 5.1

What do the screens show for `Cc1nn(-c2ccc(Cl)c(Cl)c2)c(=O)c2ccccc12`?
CendR NRP1 mod: 38.1*; DDE Tn7 FP inh: 0.7; PLC-gamma1 inh: -0.7; DDE Tn6 FP inh: -0.4; proKLK7 act: -0.2; PLC-beta3 inh: 1.6

What do the screens show for `CCOc1ccccc1N(CC(=O)N1CCOCC1)S(=O)(=O)c1ccc(SC)cc1`?
CendR NRP1 mod: 28.5*; DDE Tn7 FP inh: -6.5; PLC-gamma1 inh: 3.5; DDE Tn6 FP inh: 2.0; proKLK7 act: 0.2; PLC-beta3 inh: 2.8

What do the screens show for `O=C(c1cc(Cl)ccc1F)N1CCCC(c2nc(-c3cccs3)no2)C1` (stereo unspecified)?
DDE Tn7 FP inh: 11.5; PLC-gamma1 inh: 0.6; DDE Tn6 FP inh: 10.1; proKLK7 act: -0.6; PLC-beta3 inh: -3.8

What do the screens show for `CCOC(=O)N1CCN(C(=O)C[C@H]2C[C@@]3(C(=O)OC)C(=C[C@H](C(C)C)O[C@@H]3C3CC3)N(CCC3=CCCCC3)C2=O)CC1`?
DDE Tn7 FP inh: 1.1; PLC-gamma1 inh: 0.2; DDE Tn6 FP inh: -0.7; proKLK7 act: 0.6; PLC-beta3 inh: -0.2

How did COc1ccc(C(=O)Nc2cc(OC)c(Cl)cc2Cl)cc1 do in these assays?
CendR NRP1 mod: 9.1; DDE Tn7 FP inh: -2.4; PLC-gamma1 inh: 1.7; DDE Tn6 FP inh: 1.0; proKLK7 act: -0.2; PLC-beta3 inh: 1.2

What do the screens show for `COc1cccc(OCC(=O)NNC(=S)Nc2ccc(Cl)cc2Cl)c1`?
CendR NRP1 mod: 23.8*; DDE Tn7 FP inh: -1.1; PLC-gamma1 inh: -2.9; DDE Tn6 FP inh: -3.0; proKLK7 act: 0.2; PLC-beta3 inh: -3.4

How did COc1c2ccccc2nc2ccccc12 do in these assays?
CendR NRP1 mod: 4.8; DDE Tn7 FP inh: -5.1; PLC-gamma1 inh: -209.5; DDE Tn6 FP inh: 3.7; proKLK7 act: 6.9; PLC-beta3 inh: -256.2

How did O=S1(=O)CC2c3ccccc3CN2CN1Cc1ccccc1 (stereo unspecified) do in these assays?
DDE Tn7 FP inh: 1.5; PLC-gamma1 inh: -6.7; DDE Tn6 FP inh: -3.6; proKLK7 act: -0.4; PLC-beta3 inh: -11.9

How did Cn1cnnc1SCC(=O)Nc1nc(-c2ccccc2)cs1 do in these assays?
CendR NRP1 mod: 19.8*; DDE Tn7 FP inh: -0.2; PLC-gamma1 inh: 1.2; DDE Tn6 FP inh: 1.6; proKLK7 act: 0.2; PLC-beta3 inh: 1.0

What do the screens show for `O=[N+]([O-])c1ccc(NCCNc2ccc([N+](=O)[O-])cc2)cc1`?
CendR NRP1 mod: 5.9; DDE Tn7 FP inh: 8.0; PLC-gamma1 inh: 1.5; DDE Tn6 FP inh: 5.8; proKLK7 act: 0.5; PLC-beta3 inh: 2.6

How did CCOc1ccc2c(c1)OC1(CCC(C)C1)CC2=O (stereo unspecified) do in these assays?
CendR NRP1 mod: 27.7*; DDE Tn7 FP inh: 1.9; PLC-gamma1 inh: 0.9; DDE Tn6 FP inh: -9.8; proKLK7 act: -0.7; PLC-beta3 inh: -2.0

How did CCOc1cc(CNS(=O)(=O)c2cn(C)cn2)cc(OCC)c1OCC do in these assays?
CendR NRP1 mod: 21.5*; DDE Tn7 FP inh: -0.2; PLC-gamma1 inh: 2.8; DDE Tn6 FP inh: 0.3; proKLK7 act: 0.4; PLC-beta3 inh: -12.1

How did O=C(N/N=C/c1c(O)n(-c2ccccc2Cl)c(=O)c2ccccc12)C1COc2ccccc2O1 (stereo unspecified) do in these assays?
CendR NRP1 mod: -86.5

Results for CCOC(=O)Cc1csc(SCC(=O)Nc2cccc(C#N)c2)n1 ?
CendR NRP1 mod: 0.5; DDE Tn7 FP inh: 4.4; PLC-gamma1 inh: -4.2; DDE Tn6 FP inh: -1.3; proKLK7 act: -0.1; PLC-beta3 inh: 1.3

Results for Cc1ccc(Cn2nnc3c2-c2ccccc2S(=O)(=O)N(C(C)(C)C)C3)cc1 ?
DDE Tn7 FP inh: 2.5; PLC-gamma1 inh: -1.4; DDE Tn6 FP inh: 8.3; proKLK7 act: 0.5; PLC-beta3 inh: 1.0

Results for COc1ccc(CN2C[C@@]3(O)CC[C@@H](O)[C@@H](OC)[C@@H]3[C@@]2(C)[C@H](O)CC=C(C)C)cc1 ?
DDE Tn7 FP inh: 5.9; PLC-gamma1 inh: 4.0; DDE Tn6 FP inh: 0.8; proKLK7 act: 0.3; PLC-beta3 inh: 3.0

Bioassay records as filed in PubChem.
